Here are results for 24 compounds from ChEMBL document CHEMBL2346521, “Synthesis, structure-activity relationship studies, and identification of novel 5,6,7,8-tetrahydroimidazo[1,5-a]pyrazine derivatives as dual orexin receptor antagonists. Part 1” (Bioorg Med Chem Lett, 2013).

The target in data set [1] is T1, Orexin/Hypocretin receptor type 1 (Homo sapiens, UniProt O43613).
T1 sequence (O43613 whole entry): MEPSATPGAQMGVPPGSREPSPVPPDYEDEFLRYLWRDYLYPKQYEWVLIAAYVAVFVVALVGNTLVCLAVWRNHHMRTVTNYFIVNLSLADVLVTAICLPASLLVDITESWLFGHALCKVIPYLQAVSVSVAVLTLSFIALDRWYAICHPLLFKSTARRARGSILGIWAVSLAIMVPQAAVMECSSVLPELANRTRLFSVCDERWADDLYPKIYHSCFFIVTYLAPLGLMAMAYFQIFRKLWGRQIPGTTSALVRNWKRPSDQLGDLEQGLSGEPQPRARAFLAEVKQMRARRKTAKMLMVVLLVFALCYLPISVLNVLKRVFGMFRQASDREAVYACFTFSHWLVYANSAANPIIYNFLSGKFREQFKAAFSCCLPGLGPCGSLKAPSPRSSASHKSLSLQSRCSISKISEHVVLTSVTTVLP
The experiment in a line: Antagonist activity at human OX1 receptor expressed in CHO cells assessed as inhibition of orexin A-induced calcium influx by FLIPR assay. It is filed as functional, cell-based. The method in brief: (§1)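 CHO cells stably expressing human OX1R or OX2R, loaded at 37 °C, 5% CO₂ with the calcium dye fluo-3 AM, then washed. Antagonist added at a range of concentrations before an approximately EC₈₀ orexin A challenge. Ca²⁺ mobilization read by FLIPR. IC₅₀ taken as the concentration giving 50% inhibition of the orexin A-induced calcium response, reported in nM.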

A further data set addresses T2, Orexin receptor type 2 (Homo sapiens, UniProt O43614).
T2 sequence (O43614 whole entry): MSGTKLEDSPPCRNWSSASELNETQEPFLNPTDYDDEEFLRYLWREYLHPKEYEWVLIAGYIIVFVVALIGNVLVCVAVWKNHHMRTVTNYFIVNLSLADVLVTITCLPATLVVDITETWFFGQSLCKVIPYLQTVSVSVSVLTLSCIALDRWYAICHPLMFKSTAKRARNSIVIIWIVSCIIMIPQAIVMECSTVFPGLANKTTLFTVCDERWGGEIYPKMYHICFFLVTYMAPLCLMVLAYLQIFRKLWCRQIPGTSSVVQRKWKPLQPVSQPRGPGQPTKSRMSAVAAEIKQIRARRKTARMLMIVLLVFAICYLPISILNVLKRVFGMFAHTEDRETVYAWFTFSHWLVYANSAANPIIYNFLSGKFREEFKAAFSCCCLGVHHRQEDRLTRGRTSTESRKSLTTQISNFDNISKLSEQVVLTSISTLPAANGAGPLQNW
Briefly: Antagonist activity at human OX2 receptor expressed in CHO cells assessed as inhibition of orexin A-induced calcium influx by FLIPR assay. It is filed as functional, cell-based. The procedure, abridged: as §1

Data set [2] is described as follows: Ratio of drug level in brain to plasma in Wistar rat at 100 mg/kg, po after 3 hrs. The arrangement: dose 100 mg/kg, route oral. The conditions noted are these: read-out: BPR. Format: ADME, organism-based. The procedure, abridged: (§2)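 Male Wistar rats dosed orally at 100 mg/kg. Brain and plasma sampled 3 h after dosing. Total compound levels given as nM and as ng/g (brain) or ng/ml (plasma). Brain/plasma ratio calculated from these total concentrations.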

Data set [3] can be described thus: Drug uptake in Wistar rat brain at 100 mg/kg, po after 3 hrs. The conditions noted are these: read-out: Drug uptake. The arrangement: dose 100 mg/kg, route oral. It is filed as ADME, organism-based. The method in brief:
as §2

Data set [4] is described as follows: Plasma protein binding in human. Format: ADME, cell-free. The settings on record: read-out: PPB.
A short description of data set [5]: Plasma concentration in Wistar rat at 100 mg/kg, po after 3 hrs. It is filed as ADME, organism-based. On the set-up: dose 100 mg/kg, route oral. The method in brief: as §2

SMILES strings stand for the structures. Some results are limits rather than exact numbers.

In the case of `CCc1nc(C#N)c2n1CCN([C@@H](C(=O)NC)c1ccccc1)C2CCc1ccc(C(F)(F)F)cc1` (mixture of isomers), the half-maximal inhibitory concentration (IC50) (usually the concentration that inhibits the measured activity by half) in data set [1] was 537 nM; at Orexin receptor type 2 it was 10 nM.
Turning to `CNC(=O)[C@@H](c1ccccc1)N1CCn2c(C3CC3)nc(Cl)c2[C@@H]1CCc1ccc(C(F)(F)F)cc1`, the Kp at 3 h in data set [2] amounted to 0.06. In addition, the IC50 came out at 31 nM in data set [1] and 9 nM on Orexin receptor type 2. The values for the concentration at 3 h in data set [3] and in data set [5] were 385 nM and 6400 nM, respectively. Moreover, the fraction unbound in data set [4] is 0.01.
As to `CNC(=O)[C@@H](c1ccccc1)N1CCn2c(C)nc(Cl)c2[C@@H]1CCc1ccc(C(F)(F)F)cc1`, the IC50 was found to be 90 nM in data set [1] and 13 nM at Orexin receptor type 2.
The like results for `CCCc1nc(CC)n2c1C(CCc1ccc(C(F)(F)F)cc1)N([C@@H](C(=O)NC)c1ccccc1)CC2` (stereo partly specified) were, in that order, above 10000 nM and 225 nM.
In the same order, the values of `CCc1nc(Cl)c2n1CCN([C@@H](C(=O)NC)c1ccccc1)[C@@H]2CCc1ccc(C(F)(F)F)cc1` are 283 nM and 107 nM.
The like results for `CCc1nc(C(F)(F)F)c2n1CCN([C@@H](C(=O)NC)c1ccccc1)[C@H]2CCc1ccc(C(F)(F)F)cc1` were, in that order, 1070 nM and 11 nM.
As to `CCc1nc(C(=O)N(C)C)c2n1CCN([C@@H](C(=O)NC)c1ccccc1)C2CCc1ccc(C(F)(F)F)cc1` (stereo partly specified), the IC50 is 344 nM in data set [1] and 111 nM on Orexin receptor type 2.
With `CCOc1nc(CC)n2c1C(CCc1ccc(C(F)(F)F)cc1)N([C@@H](C(=O)NC)c1ccccc1)CC2` (mixture of isomers), the IC50 was found to be 3980 nM in data set [1] and 2750 nM on Orexin receptor type 2.
The like results for `CCc1nc(C(N)=O)c2n1CCN([C@@H](C(=O)NC)c1ccccc1)C2CCc1ccc(C(F)(F)F)cc1` (mixture of isomers) were, in that order, above 10000 nM and 194 nM.
The like results for `CCc1nc(OC)c2n1CCN([C@@H](C(=O)NC)c1ccccc1)C2CCc1ccc(C(F)(F)F)cc1` (mixture of isomers) were, in that order, 134 nM and 73 nM.
For the compound `CCCc1nc(Cl)c2n1CCN([C@@H](C(=O)NC)c1ccccc1)[C@H]2CCc1ccc(C(F)(F)F)cc1`, the IC50 in data set [1] amounted to 459 nM; on Orexin receptor type 2 it was 60 nM.
In the same order, the values of `CCc1nc(SC)c2n1CCN([C@@H](C(=O)NC)c1ccccc1)[C@H]2CCc1ccc(C(F)(F)F)cc1` are 85 nM and 14 nM.
In the same order, the values of `CNC(=O)[C@@H](c1ccccc1)N1CCn2c(C(C)C)nc(Cl)c2[C@@H]1CCc1ccc(C(F)(F)F)cc1` are 313 nM and 11 nM.
In the same order, the values of `CCc1ncc2n1CCN([C@@H](C(=O)NC)c1ccccc1)C2CCc1ccc(C(F)(F)F)cc1` (mixture of isomers) are above 10000 nM and 194 nM.
Regarding `CCc1nc(I)c2n1CCN([C@@H](C(=O)NC)c1ccccc1)C2CCc1ccc(C(F)(F)F)cc1` (mixture of isomers), the IC50 was 717 nM in data set [1] and 23 nM at Orexin receptor type 2.
For `CCc1nc(C)c2n1CCN([C@@H](C(=O)NC)c1ccccc1)C2CCc1ccc(C(F)(F)F)cc1` (mixture of isomers), the IC50 in data set [1] was above 10000 nM; on Orexin receptor type 2, 24 nM.
For the compound `CCc1nc(C2CC2)c2n1CCN([C@@H](C(=O)NC)c1ccccc1)[C@H]2CCc1ccc(C(F)(F)F)cc1`, the results for the IC50 (in data set [1]; at Orexin receptor type 2) were 4170 nM and 29 nM, respectively.
Regarding `CCc1nc(C(=O)NC)c2n1CCN([C@@H](C(=O)NC)c1ccccc1)C2CCc1ccc(C(F)(F)F)cc1` (stereo partly specified), the IC50 in data set [1] is 492 nM; at Orexin receptor type 2 it was 38 nM.
On to `CCc1nc(Cl)c2n1CCN([C@@H](C(=O)NC)c1ccccc1)[C@H]2CCc1ccc(C(F)(F)F)cc1`, for which, in data set [2], the Kp at 3 h came out at 0.07. Besides, the IC50 in data set [1] was 40 nM; on Orexin receptor type 2, 9 nM. Moreover, the concentration at 3 h was determined as 303 nM in data set [3] and 4210 nM in data set [5]. In addition, the fraction unbound in data set [4] was 0.01.
Consider `C=Cc1nc(CC)n2c1C(CCc1ccc(C(F)(F)F)cc1)N([C@@H](C(=O)NC)c1ccccc1)CC2` (single isomer, unassigned), for which the values for the IC50 (in data set [1]; on Orexin receptor type 2) were 150 nM and 23 nM, respectively.
The like results for `CCc1nc(C(C)C)c2n1CCN([C@@H](C(=O)NC)c1ccccc1)C2CCc1ccc(C(F)(F)F)cc1` (stereo partly specified) were, in that order, above 10000 nM and 2900 nM.
As for `CNC(=O)[C@@H](c1ccccc1)N1CCn2c(CC3CC3)nc(Cl)c2[C@@H]1CCc1ccc(C(F)(F)F)cc1`, the IC50 in data set [1] turned out to be 1430 nM; on Orexin receptor type 2, 35 nM.
In the same order, the values of `CCc1nc(CC)n2c1C(CCc1ccc(C(F)(F)F)cc1)N([C@@H](C(=O)NC)c1ccccc1)CC2` (mixture of isomers) are above 10000 nM and 20 nM.
For `CNC(=O)[C@@H](c1ccccc1)N1CCn2c(COC)nc(Cl)c2[C@@H]1CCc1ccc(C(F)(F)F)cc1` (mixture of isomers), the IC50 in data set [1] was 1650 nM; on Orexin receptor type 2 it was 25 nM.
